PHOSPHO1 inh – PubChem AID 1565; Phosphoethanolamine/phosphocholine phosphatase (Homo sapiens), Q8TCT1; recombinant PHOSPHO1, absorbance phosphatase assay; inhibition, % at 13.3 µM; hit rate 1.1% among 290,000; in the data active means inhibition above about 60%
Target sequence (Q8TCT1 whole entry, looked up): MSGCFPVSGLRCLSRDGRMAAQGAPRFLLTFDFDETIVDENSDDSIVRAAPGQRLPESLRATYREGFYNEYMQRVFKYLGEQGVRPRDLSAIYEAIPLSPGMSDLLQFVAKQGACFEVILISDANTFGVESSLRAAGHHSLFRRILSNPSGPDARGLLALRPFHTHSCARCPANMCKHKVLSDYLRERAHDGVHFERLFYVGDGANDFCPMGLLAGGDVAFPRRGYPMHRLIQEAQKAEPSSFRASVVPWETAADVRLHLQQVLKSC
IMP-1 inh-1 – IMP-1 metallo-beta-lactamase inhibitors, primary screen, biochemical, epi-absorbance readout, Pseudomonas aeruginosa enzyme. purified IMP-1, nitrocefin hydrolysis, epi-absorbance fluorescence. AID 1556, 2009. metallo-beta-lactamase IMP-1 (Pseudomonas aeruginosa). inhibition, % at 5.6 µM. hit rate 0.45% among 290,000;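 active means inhibition above the mean plus 3 SD of all compounds in the same screening run, cut at about 4.5% in these data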;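 further: 0% = IMP-1 with DMSO and 100% = DMSO wells lacking enzyme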
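System: Purified recombinant IMP-1 metallo-beta-lactamase enzyme | Measured by: Fluorescence quenching readout, ex 480/em 530 nm | Replication: Singlicate | Incubation: 15 min preincubation plus 25 min reaction at 25 °C | Evaluation: Percent inhibition from optical density relative to buffer-blank wells | Benchmarks: DMSO with and without IMP-1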
VIM-2 inhibitor – VIM-2 metallo-beta-lactamase inhibitors, primary screen, biochemical, epi-absorbance readout, Pseudomonas aeruginosa enzyme | hit rate 0.89% among 290,000 | purified VIM-2, nitrocefin hydrolysis, epi-absorbance fluorescence | inhibition, % at 5.6 µM;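 active means inhibition above the mean of all tested compounds plus 3 SD, cutoff set per screening run, cut at about 7.5% in these data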;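 further: red hydrolysis product quenches plate fluorescence so inhibitors raise well fluorescence; 0% = enzyme with DMSO and 100% = DMSO without enzyme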
Calb FLC – C. albicans growth inhibition with fluconazole, primary screen, CaCi-2 strain, Alamar Blue fluorescence. C. albicans CaCi-2 (fluconazole-resistant clinical isolate) + fluconazole, 48 h. growth inhibition, % (test concentration not listed). hit rate 0.57% among 300,000. AID 1979, 2009;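 active means growth inhibition above about 58% in most replicates, limit read from the data, passing the limit was not always enough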;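 further: all wells also contain fluconazole at 8 µg/ml as a sub-toxic cotreatment; 0% = median of DMSO wells and 100% = median of geldanamycin control wells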
ARFGAP1 inhibitor – inhibitors of rat ARFGAP1 GAP activity, primary screen, biochemical, fluorescence polarization, GDP tracer | inhibition, % at 16.5 µM | Arfgap1-stimulated ARF1 GTP hydrolysis, GDP FP detection | hit rate 0.26% among 360,000 | ADP-ribosylation factor GTPase-activating protein 1 (Rattus norvegicus), Q62848;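 active means inhibition above a per-plate limit, mean inhibition of low control wells plus 3 SD, cut at about 25% in these data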;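 further: 0% = DMSO wells with enzyme and 100% = wells lacking Arfgap1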
Target sequence (Q62848 1-136 limits assumed): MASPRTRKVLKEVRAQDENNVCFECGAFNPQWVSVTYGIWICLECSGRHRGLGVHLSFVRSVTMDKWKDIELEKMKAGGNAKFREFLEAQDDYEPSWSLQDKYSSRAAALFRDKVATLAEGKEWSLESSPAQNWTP
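Material – truncated rat Arfgap1 GAP domain · Buffer or medium – HEPES-based buffer, pH 7.5 · Reagent – human ARF1(Δ1-17)-GTP substrate · Dosing – 16.5 µM single point, 1.26% DMSO · Schedule – GTP hydrolysis reaction 2 h at 25 °C · Technique – GDP detection by fluorescence polarization · Benchmarks – No-Arfgap1 wells (100%) versus DMSO full-reaction wells (0%) · Repeats – single replicate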
ASAP1 inh – inhibitors of human ASAP1 ArfGAP activity, primary screen, biochemical, fluorescence polarization | Arf-GAP with SH3 domain, ANK repeat and PH domain-containing protein 1 (Homo sapiens), … | ASAP1-stimulated ARF1 GTP hydrolysis, GDP FP detection | inhibition, % at 16.5 µM | hit rate 0.19% among 360,000; in the data active means inhibition above about 25%;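 further: 0% = vehicle with enzyme and substrate and 100% = no enzyme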
IMP-1 inh-2 – IMP-1 metallo-beta-lactamase inhibitors, confirmation, selectivity assay for selective VIM-2 inhibitor project, biochemical, epi-absorbance readout, triplicate | shares compounds with VIM-2 inhibitor | purified IMP-1, nitrocefin hydrolysis, epi-absorbance fluorescence | inhibition, % at 5.6 µM | 1,300 tested, under 10 active | AID 1856, 2009; call rule not given here;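 further: 0% = enzyme with vehicle and 100% = vehicle without enzyme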
VIM-2 FRET ctr – VIM-2 inhibitors in FRET format, confirmation, artefact control for selective VIM-2 inhibitor project, biochemical, epi-absorbance artifact exclusion. shares compounds with VIM-2 inhibitor. purified VIM-2, CCF2 FRET substrate hydrolysis. inhibition, % at 5.6 µM. hit rate 23% among 1,300;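 active means inhibition above the mean of all tested compounds plus 3 SD, cut at about 19% in these data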;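 further: 0% = VIM-2 plus DMSO and 100% = no enzyme wells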
TEM-1 inh – TEM-1 serine beta-lactamase inhibitors, counter-screen for VIM-2 inhibitor project, biochemical, epi-absorbance, HTS; shares compounds with VIM-2 inhibitor; Purified TEM-1, nitrocefin hydrolysis, epi-absorbance fluorescence; inhibition, % at 5.6 µM; hit rate 3% among 1,300; AID 1866, 2009;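 active means inhibition above that campaign's mean inhibition plus 3 SD, cut at about 0.46% in these data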;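 further: 0% = TEM-1 with DMSO and 100% = TEM-1 with 100 µM potassium clavulanate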
VIM-2 inh conf – VIM-2 metallo-beta-lactamase inhibitors, confirmation, biochemical, epi-absorbance, hits shared with IMP-1 screen; shares compounds with VIM-2 inhibitor; purified VIM-2, nitrocefin hydrolysis; inhibition, % at 5.6 µM; hit rate 96% among 1,300;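 active means inhibition of the VIM-2 beta-lactamase enzyme above about 11% from the earlier first-round screen, limit read from the data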;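 further: 0% = VIM-2 with DMSO and 100% = buffer wells without enzyme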
Starred values were filed as active, the others as inactive; . = no result shown. Only some compounds are listed: those with a hit (about 2.6% of all), similar ones and a draw of the others.

SMILES	PHOSPHO1 inh	IMP-1 inh-1	VIM-2 inhibitor	Calb FLC	ARFGAP1 inhibitor	ASAP1 inh	IMP-1 inh-2	VIM-2 FRET ctr	TEM-1 inh	VIM-2 inh conf
O=C(NC(=S)NNC(=O)c1cccs1)c1ccccc1	-117	-3	-3	0	9	1	.	.	.	.
CCCCCCOc1ccc(N2C(=O)CC(SCCN)C2=O)cc1 (configuration not stated)	34	-4	15*	12	1	-1	-2	6	-6	5
Nc1[nH]c(C(=O)c2ccccc2)c(-c2ccc3ccccc3c2)c1C(=O)NC1CC1	.	.	.	.	-6	0	.	.	.	.
Cc1ccc(NC(=O)C2=C(O)c3sccc3N(C)S2(=O)=O)cc1	29	0	0	-15	-13	-4	.	.	.	.
CN1CCN(c2ccc(NC(=O)c3ccc4c(c3)OCCO4)cc2)CC1	44	-2	18*	23	15	12	-3	-6	-6	34*
C=CCn1c(C2CC2)n[nH]c1=S	-24	-2	15*	-7	1	5	-3	37*	-7	23*
COc1ccc(C2CC(=O)C(c3ccccc3)=CN2Cc2ccccc2)cc1 (configuration not stated)	.	.	.	.	-1	-4	.	.	.	.
O=C1c2ccccc2-c2onc3c(N4CCN(CCO)CC4)cc(N4CCN(C(=O)c5ccco5)CC4)c1c23	18	1	14*	-10	15	16	-2	-10	-11	18*
CCCN1CCCCC(NC(=O)c2cccs2)C1=O (configuration not stated)	.	.	.	.	-2	-1	.	.	.	.
Nc1nnc(-c2cccc([N+](=O)[O-])c2)s1	34	-2	-4	0	-5	3	.	.	.	.
CCCN1CCN(C(=O)Cn2nc(C)n3c(cc4sccc43)c2=O)CC1	-13	-2	18*	-6	1	-7	-3	1	-6	23*
Cc1cc(=O)n2c3ccccc3n(CC(O)CN3CCN(Cc4ccccc4)CC3)c2c1C#N (configuration not stated)	41	-3	14*	-14	11	-12	-3	2	-13	33*
O=C(O)CCC(=O)N1CCN(c2ccc(C(=O)c3ccc(F)cc3)cc2)CC1	12	-2	16*	-5	-4	-2	-3	0	-6	7
COc1ccc(C=NNC(=O)CCCC(=O)NN=Cc2ccc(OC)c(OC)c2)cc1OC	.	.	.	.	1	11	.	.	.	.
COc1ccc(CN2C(=O)CCC2(C)c2nnnn2-c2ccc3c(c2)OCCO3)cc1OC (configuration not stated)	.	.	.	.	8	9	.	.	.	.
CCN1CCc2c(sc(NC(=O)c3ccc(S(=O)(=O)N4CCOCC4)cc3)c2C(=O)OC)C1	-19	-3	64*	5	8	23	-2	-2	-4	77*

High-throughput results (PubChem BioAssay)
